Experimental data as given in ChEMBL document CHEMBL3351600, “Sulfur, selenium and tellurium pseudopeptides: synthesis and biological evaluation” (Bioorg Med Chem, 2014).

Key:
MDA-MB-231 = experiment: Growth inhibition of human MDA-MB-231 cells after 48 hrs; assay type: functional; details: MDA-MB-231, 48 h
Outline: (§1)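 NCI-60 human tumour cell line panel screen run at the US National Cancer Institute under its standard cytotoxicity protocol. It covers leukaemia, NSCLC, colon, CNS, melanoma, ovarian, renal, prostate and breast lines. An initial single-dose test was followed by five-dose testing with 48 h compound exposure.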

U-251 = experiment: Growth inhibition of human U251 cells after 48 hrs; assay type: functional; details: U-251, 48 h, read-out: pLC50 (the source's name) (converted)
Outline: (§2)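 Run by the NCI 58-cell-line screen under its standard cytotoxicity protocol. Compounds were first tested at a single dose, then at five doses. Cells were exposed to compound for 48 h.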

[1] = Growth inhibition of human COLO205 cells after 48 hrs; assay type: functional; details: COLO 205, 48 h; outline: as §1
SK-MEL-28 = experiment: Growth inhibition of human SK-MEL-28 cells after 48 hrs; assay type: functional; details: SK-MEL-28, 48 h; outline: as §1
HL-60(TB) = experiment: Growth inhibition of human HL-60(TB) cells after 48 hrs; assay type: functional; details: HL-60, 48 h; outline: as §1
[2] = Growth inhibition of human OVCAR8 cells after 48 hrs; assay type: functional; details: OVCAR-8, 48 h; outline: as §1
M14 = experiment: Growth inhibition of human M14 cells after 48 hrs; assay type: functional; details: M14, 48 h; outline: as §1
[3] = Growth inhibition of human MOLT4 cells after 48 hrs; assay type: functional; details: MOLT-4, 48 h; outline: as §1
MCF7 [4] = experiment: Cytotoxicity against human MCF7 cells assessed as cell viability after 24 hrs incubation by MTT assay; assay type: functional, cell-based; details: MCF7, 24 h
Outline: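 Cell lines came from DSMZ; primary human fibroblasts served as non-cancer controls. Cells were grown in medium with 10% FCS, seeded at 50,000 cells/ml, and grown 2 days at 37 °C, 10% CO2. Serial dilutions were then added for 24 h. MTT (final 0.5 mg/ml) was added for 2 h. Formazan was pelleted, PBS-washed, dissolved in isopropanol/0.4% HCl and read at 590 nm. Two parallel experiments were run. IC50 was taken as the concentration giving 50% of untreated-control absorbance.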

Pseudomonas aeruginosa = experiment: Antimicrobial activity against Pseudomonas aeruginosa assessed as inhibition at 20 ug/6 mm disk after 1 to 2 days by agar diffusion assay; assay type: functional
Outline: (§3)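 Standard agar diffusion: 6-mm paper disks loaded with 20 µg of compound were placed on inoculated plates. Inhibition-zone diameter (mm) was read after 1 and 2 days of growth.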

HOP-62 = experiment: Growth inhibition of human HOP62 cells after 48 hrs; assay type: functional; details: HOP-62, 48 h; outline: as §1
KM12 = experiment: Growth inhibition of human KM12 cells after 48 hrs; assay type: functional; details: KM12, 48 h; outline: as §1
NCI-H322M = experiment: Growth inhibition of human NCI-H322M cells after 48 hrs; assay type: functional; outline: as §1
Saccharomyces cerevisiae = experiment: Antimicrobial activity against Saccharomyces cerevisiae assessed as inhibition at 20 ug/6 mm disk after 1 to 2 days by agar diffusion assay; assay type: functional; outline: as §3
DU-145 = experiment: Growth inhibition of human DU145 cells after 48 hrs; assay type: functional; details: DU-145, 48 h; outline: as §1
[5] = Growth inhibition of human UO31 cells after 48 hrs; assay type: functional; details: UO-31, 48 h; outline: as §2
Klebsiella pneumoniae = experiment: Antimicrobial activity against Klebsiella pneumoniae assessed as inhibition at 20 ug/6 mm disk after 1 to 2 days by agar diffusion assay; assay type: functional; outline: as §3
[6] = Growth inhibition of human UACC257 cells after 48 hrs; assay type: functional; details: UACC-257, 48 h; outline: as §2
SF-268 = experiment: Growth inhibition of human SF268 cells after 48 hrs; assay type: functional; details: SF-268, 48 h; outline: as §1
[7] = Growth inhibition of human UACC62 cells after 48 hrs; assay type: functional; details: UACC-62, 48 h; outline: as §2
NCI-H460 = experiment: Growth inhibition of human NCI-H460 cells after 48 hrs; assay type: functional; details: NCI-H460, 48 h, read-out: pLC50 (the source's name) (converted); outline: as §1
CAKI-1 = experiment: Growth inhibition of human CAKI-1 cells after 48 hrs; assay type: functional; details: CAKI-1, 48 h; outline: as §1
NCI-H23 = experiment: Growth inhibition of human NCI-H23 cells after 48 hrs; assay type: functional; details: NCI-H23, 48 h, read-out: pLC50 (the source's name) (converted); outline: as §1
[8] = Growth inhibition of human RPMI8226 cells after 48 hrs; assay type: functional; details: RPMI-8226, 48 h; outline: as §1
MDA-MB-435 = experiment: Growth inhibition of human MDA-MB-435 cells after 48 hrs; assay type: functional; details: MDA-MB-435, 48 h; outline: as §1
MCF7 [9] = experiment: Growth inhibition of human MCF7 cells after 48 hrs; assay type: functional; details: MCF7, 48 h; outline: as §1
Escherichia coli = experiment: Antimicrobial activity against Escherichia coli tolC assessed as inhibition at 20 ug/6 mm disk after 1 to 2 days by agar diffusion assay; assay type: functional; outline: as §3
MDA-MB-468 = experiment: Growth inhibition of human MDA-MB-468 cells after 48 hrs; assay type: functional; details: MDA-MB-468, 48 h; outline: as §1
SN12C = experiment: Growth inhibition of human SN12C cells after 48 hrs; assay type: functional; outline: as §2
[10] = Growth inhibition of human PC3 cells after 48 hrs; assay type: functional; details: PC-3, 48 h; outline: as §1
[11] = Growth inhibition of human HCT116 cells after 48 hrs; assay type: functional; details: HCT-116, 48 h; outline: as §1
[12] = Lipophilicity, log K of the compound by HPLC analysis
[13] = read-out: pLC50 (the source's name) (converted)

SMILES: COc1ccc(N(CC(=O)NCCC[Te]c2ccccc2)C(=O)CCSC2=C(C)C(=O)c3ccccc3C2=O)cc1
- GI50 (MDA-MB-231): 1.23 µM
- LC50 (MDA-MB-231): 14.8 µM
- TGI (MDA-MB-231; read-out: pTGI (converted)): 3.89 µM
- CC50 (U-251): > 100 µM
- GI50 [1]: 1.86 µM
- CC50 [1, 13]: 6.61 µM
- TGI ([1]; read-out: pTGI (converted)): 3.47 µM
- GI50 (SK-MEL-28): 2.09 µM
- CC50 (SK-MEL-28; [13]): 12 µM
- TGI (SK-MEL-28; read-out: pTGI (converted)): 4.68 µM
- GI50 (HL-60(TB)): 2.88 µM
- CC50 (HL-60(TB); [13]): > 100 µM
- TGI (HL-60(TB); read-out: pTGI (converted)): 6.76 µM
- GI50 [2]: 0.589 µM
- LC50 [2]: 30.9 µM
- TGI ([2]; read-out: pTGI (converted)): 3.8 µM
- GI50 (M14): 0.759 µM
- CC50 (M14; [13]): 5.25 µM
- TGI (M14; read-out: pTGI (converted)): 2.14 µM
- GI50 [3]: 0.537 µM
- CC50 [3, 13]: > 100 µM
- TGI ([3]; read-out: pTGI (converted)): 3.55 µM
- IC50 (MCF7 [4]): 7 µM
- diameter of the inhibition zone (DIZ) (Pseudomonas aeruginosa): 0 mm
- GI50 (HOP-62): 0.339 µM
- CC50 (HOP-62; [13]): 3.8 µM
- TGI (HOP-62; read-out: pTGI (converted)): 1 µM
- GI50 (KM12): 0.417 µM
- CC50 (KM12; [13]): 5.13 µM
- TGI (KM12; read-out: pTGI (converted)): 1.51 µM
- GI50 (NCI-H322M): 2.09 µM
- CC50 (NCI-H322M; [13]): 60.3 µM
- TGI (NCI-H322M; read-out: pTGI (converted)): 6.03 µM
- diameter of the inhibition zone (DIZ) (Saccharomyces cerevisiae): 0 mm
- GI50 (DU-145): 0.955 µM
- LC50 (DU-145): 4.9 µM
- TGI (DU-145; read-out: pTGI (converted)): 2.19 µM
- GI50 [5]: 1.66 µM
- LC50 [5]: 8.71 µM
- TGI ([5]; read-out: pTGI (converted)): 2.19 µM
- diameter of the inhibition zone (DIZ) (Klebsiella pneumoniae): 12 mm
- GI50 [6]: 2.04 µM
- CC50 [6, 13]: 16.6 µM
- TGI ([6]; read-out: pTGI (converted)): 5.01 µM
- GI50 (SF-268): 0.468 µM
- CC50 (SF-268; [13]): 5.5 µM
- TGI (SF-268; read-out: pTGI (converted)): 1.86 µM
- GI50 [7]: 1.91 µM
- CC50 [7, 13]: 19.1 µM
- TGI ([7]; read-out: pTGI (converted)): 4.9 µM
- CC50 (NCI-H460): 4.68 µM
- GI50 (CAKI-1): 3.09 µM
- LC50 (CAKI-1): 21.4 µM
- TGI (CAKI-1; read-out: pTGI (converted)): 6.17 µM
- CC50 (NCI-H23): 20.4 µM
- GI50 [8]: 0.55 µM
- CC50 [8, 13]: > 100 µM
- TGI ([8]; read-out: pTGI (converted)): 3.09 µM
- GI50 (MDA-MB-435): 2.45 µM
- CC50 (MDA-MB-435; [13]): 26.9 µM
- TGI (MDA-MB-435; read-out: pTGI (converted)): 6.31 µM
- GI50 (MCF7 [9]): 0.49 µM
- LC50 (concentration killing 50% of cells) (MCF7 [9]): 75.9 µM
- TGI (MCF7 [9]; read-out: pTGI (converted)): 12 µM
- diameter of the inhibition zone (DIZ) (Escherichia coli): 12 mm
- GI50 (MDA-MB-468): 1.66 µM
- LC50 (MDA-MB-468): 6.76 µM
- TGI (MDA-MB-468; read-out: pTGI (converted)): 3.39 µM
- LC50 (SN12C): 23.4 µM
- LC50 [10]: 14.8 µM
- GI50 [11]: 0.339 µM
- CC50 [11, 13]: 5.5 µM
- TGI ([11]; read-out: pTGI (converted)): 1.29 µM
- log K [12]: -0.54
